The record followed here is ChEMBL document CHEMBL1777807, “3-Substituted 3-(4-aryloxyaryl)-propanoic acids as GPR40 agonists” (Bioorg Med Chem Lett, 2011).

pEC50, pIC50: −log10 of the molar value.

A word on the pEC50: it is the EC50 on a negative log10 scale, so that one unit is a factor of ten. The term pIC50 denotes the negative decadic logarithm of the IC50, by convention in mol/L. By Vd is commonly meant a proportionality between amount in the body and measured concentration, not a real space. Low values mean confinement near the circulation, high ones extensive tissue distribution. Broadly, the Tmax is the time at which the peak concentration occurs. The term clearance denotes the rate of elimination divided by the concentration. A higher clearance goes with efficient removal. Broadly, the half-life is the time needed for the level to fall by half in the phase considered. For orientation: Cmax means the peak of the concentration-time curve. The inhibition in vivo is the share of the control response that was lost under treatment.

Series [1] has as its target T1, Free fatty acid receptor 1 (Homo sapiens, UniProt O14842). Briefly: Agonist activity at human GPR40 expressed in CHO cells assessed as intracellular calcium mobilization by FLIPR assay. The format is functional, cell-based. The method in brief:
(§1)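 Intracellular calcium flux read on a fluorometric imaging plate reader, giving EC50 (nM). Each reported value is the mean of at least 3 experiments, with standard deviations below 75% of the average.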
A general note: Calcium flux is commonly read through the fluorescence of an indicator in the cells.

Series [2] deals with T1, Free fatty acid receptor 1. Briefly: Agonist activity at human GPR40 expressed in HEK293 cells assessed as [3H]IP3 production in presence of 10% human serum. The format is functional, cell-based. The procedure, abridged:
(§2)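 IP3 production was measured in human cells as EC50 (nM). One condition included 10% human serum and the other 0.4% serum albumin, to reflect plasma protein binding.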

Series [3] concerns the target T1, Free fatty acid receptor 1. Briefly: Inhibition of human GPR40 expressed in CHO cells by SPA based binding assay. It is filed as cell-based. The procedure, abridged:
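Scintillation proximity binding assay using receptor isolated from CHO cells overexpressing human GPR40, giving IC50 (nM). Each value is the mean of at least 3 experiments, with standard deviations below 75% of the average.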

Series [4] has as its target Free fatty acid receptor 1 (Mus musculus, UniProt Q76JU9). The series can be described thus: Agonist activity at mouse GPR40 expressed in CHO cells assessed as intracellular calcium mobilization by FLIPR assay. The format is functional, cell-based. The procedure, abridged:
as §1

The nature of series [5]: Volume of distribution in mouse. It is filed as ADME, organism-based. The note with it: in vivo.
A short description of series [6]: Tmax in mouse. As to conditions: in vivo. The format is ADME, organism-based.
The target in series [7] is Cytochrome P450 3A4 (Homo sapiens, UniProt P08684). The series can be described thus: Inhibition of CYP3A4. The format is ADME.
A short description of series [8]: Plasma clearance in mouse. It is filed as ADME, organism-based.
The target of series [9] is Voltage-dependent L-type calcium channel subunit alpha-1C (Homo sapiens, UniProt Q13936). The series can be described thus: Inhibition of Cav1.2 calcium channel.
Series [10] is described as follows: Half life in mouse. It is filed as ADME, organism-based. The note with it: in vivo.
Series [11] in a line: Oral bioavailability in mouse. It is filed as ADME, organism-based. As to conditions: in vivo.
Series [12] can be described thus: Cmax in mouse. The format is ADME, organism-based. As to conditions: in vivo.
Series [13] deals with Cytochrome P450 2C9 (Homo sapiens, UniProt P11712). Briefly: Inhibition of CYP2C9. The format is ADME.
Series [14] has as its target Cytochrome P450 2D6 (Homo sapiens, UniProt P10635). The series can be described thus: Inhibition of CYP2D6. It is filed as ADME.
The target of series [15] is T1, Free fatty acid receptor 1. Briefly: Agonist activity at human GPR40 expressed in HEK293 cells assessed as [3H]IP3 production in presence of 0.4% serum albumin. It is filed as functional, cell-based. The method in brief: as §2
The target of series [16] is Voltage-gated inwardly rectifying potassium channel KCNH2 (Homo sapiens, UniProt Q12809). The series can be described thus: Inhibition of human ERG.
The subject of series [17] is Mus musculus. Briefly: Inhibition of glucose AUC in dextrose-treated lean mouse blood at 10 mg/kg, po treated 1 hr prior to dextrose challenge by intraperitoneal glucose tolerance test. It is filed as functional.

Chain of Free fatty acid receptor 1 (Mus musculus, UniProt Q76JU9) (Q76JU9 whole entry): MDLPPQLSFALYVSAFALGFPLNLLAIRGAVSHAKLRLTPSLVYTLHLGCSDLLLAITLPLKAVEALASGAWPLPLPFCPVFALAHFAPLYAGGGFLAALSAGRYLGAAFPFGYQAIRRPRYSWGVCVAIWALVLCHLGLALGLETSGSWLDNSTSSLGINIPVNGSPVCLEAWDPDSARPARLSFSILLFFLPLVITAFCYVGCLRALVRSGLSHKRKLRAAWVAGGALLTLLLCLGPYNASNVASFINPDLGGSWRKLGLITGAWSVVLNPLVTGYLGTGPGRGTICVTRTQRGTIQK
Chain of Cytochrome P450 3A4 (P08684 whole entry): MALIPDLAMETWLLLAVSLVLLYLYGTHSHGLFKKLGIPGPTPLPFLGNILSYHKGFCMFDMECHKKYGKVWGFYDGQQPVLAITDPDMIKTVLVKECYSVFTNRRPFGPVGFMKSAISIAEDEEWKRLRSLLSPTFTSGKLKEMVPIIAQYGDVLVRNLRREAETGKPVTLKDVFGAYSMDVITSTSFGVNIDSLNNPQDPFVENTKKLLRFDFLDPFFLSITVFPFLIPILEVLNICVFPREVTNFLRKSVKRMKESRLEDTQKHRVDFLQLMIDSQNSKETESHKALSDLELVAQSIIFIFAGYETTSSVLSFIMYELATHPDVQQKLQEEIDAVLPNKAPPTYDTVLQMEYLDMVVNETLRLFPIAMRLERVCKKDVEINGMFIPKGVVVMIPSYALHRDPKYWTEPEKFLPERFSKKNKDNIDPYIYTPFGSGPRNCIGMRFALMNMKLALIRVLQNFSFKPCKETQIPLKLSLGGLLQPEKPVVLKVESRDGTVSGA
T1 sequence (O14842 whole entry): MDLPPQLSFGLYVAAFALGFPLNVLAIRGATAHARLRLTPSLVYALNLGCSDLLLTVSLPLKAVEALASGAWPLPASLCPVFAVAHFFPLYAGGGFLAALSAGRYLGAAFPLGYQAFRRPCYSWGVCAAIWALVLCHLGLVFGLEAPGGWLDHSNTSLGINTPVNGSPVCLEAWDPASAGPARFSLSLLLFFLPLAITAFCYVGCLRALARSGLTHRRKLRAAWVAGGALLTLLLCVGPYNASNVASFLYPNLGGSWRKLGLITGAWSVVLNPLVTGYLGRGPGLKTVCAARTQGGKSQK
Chain of Voltage-dependent L-type calcium channel subunit alpha-1C (Q13936 whole entry): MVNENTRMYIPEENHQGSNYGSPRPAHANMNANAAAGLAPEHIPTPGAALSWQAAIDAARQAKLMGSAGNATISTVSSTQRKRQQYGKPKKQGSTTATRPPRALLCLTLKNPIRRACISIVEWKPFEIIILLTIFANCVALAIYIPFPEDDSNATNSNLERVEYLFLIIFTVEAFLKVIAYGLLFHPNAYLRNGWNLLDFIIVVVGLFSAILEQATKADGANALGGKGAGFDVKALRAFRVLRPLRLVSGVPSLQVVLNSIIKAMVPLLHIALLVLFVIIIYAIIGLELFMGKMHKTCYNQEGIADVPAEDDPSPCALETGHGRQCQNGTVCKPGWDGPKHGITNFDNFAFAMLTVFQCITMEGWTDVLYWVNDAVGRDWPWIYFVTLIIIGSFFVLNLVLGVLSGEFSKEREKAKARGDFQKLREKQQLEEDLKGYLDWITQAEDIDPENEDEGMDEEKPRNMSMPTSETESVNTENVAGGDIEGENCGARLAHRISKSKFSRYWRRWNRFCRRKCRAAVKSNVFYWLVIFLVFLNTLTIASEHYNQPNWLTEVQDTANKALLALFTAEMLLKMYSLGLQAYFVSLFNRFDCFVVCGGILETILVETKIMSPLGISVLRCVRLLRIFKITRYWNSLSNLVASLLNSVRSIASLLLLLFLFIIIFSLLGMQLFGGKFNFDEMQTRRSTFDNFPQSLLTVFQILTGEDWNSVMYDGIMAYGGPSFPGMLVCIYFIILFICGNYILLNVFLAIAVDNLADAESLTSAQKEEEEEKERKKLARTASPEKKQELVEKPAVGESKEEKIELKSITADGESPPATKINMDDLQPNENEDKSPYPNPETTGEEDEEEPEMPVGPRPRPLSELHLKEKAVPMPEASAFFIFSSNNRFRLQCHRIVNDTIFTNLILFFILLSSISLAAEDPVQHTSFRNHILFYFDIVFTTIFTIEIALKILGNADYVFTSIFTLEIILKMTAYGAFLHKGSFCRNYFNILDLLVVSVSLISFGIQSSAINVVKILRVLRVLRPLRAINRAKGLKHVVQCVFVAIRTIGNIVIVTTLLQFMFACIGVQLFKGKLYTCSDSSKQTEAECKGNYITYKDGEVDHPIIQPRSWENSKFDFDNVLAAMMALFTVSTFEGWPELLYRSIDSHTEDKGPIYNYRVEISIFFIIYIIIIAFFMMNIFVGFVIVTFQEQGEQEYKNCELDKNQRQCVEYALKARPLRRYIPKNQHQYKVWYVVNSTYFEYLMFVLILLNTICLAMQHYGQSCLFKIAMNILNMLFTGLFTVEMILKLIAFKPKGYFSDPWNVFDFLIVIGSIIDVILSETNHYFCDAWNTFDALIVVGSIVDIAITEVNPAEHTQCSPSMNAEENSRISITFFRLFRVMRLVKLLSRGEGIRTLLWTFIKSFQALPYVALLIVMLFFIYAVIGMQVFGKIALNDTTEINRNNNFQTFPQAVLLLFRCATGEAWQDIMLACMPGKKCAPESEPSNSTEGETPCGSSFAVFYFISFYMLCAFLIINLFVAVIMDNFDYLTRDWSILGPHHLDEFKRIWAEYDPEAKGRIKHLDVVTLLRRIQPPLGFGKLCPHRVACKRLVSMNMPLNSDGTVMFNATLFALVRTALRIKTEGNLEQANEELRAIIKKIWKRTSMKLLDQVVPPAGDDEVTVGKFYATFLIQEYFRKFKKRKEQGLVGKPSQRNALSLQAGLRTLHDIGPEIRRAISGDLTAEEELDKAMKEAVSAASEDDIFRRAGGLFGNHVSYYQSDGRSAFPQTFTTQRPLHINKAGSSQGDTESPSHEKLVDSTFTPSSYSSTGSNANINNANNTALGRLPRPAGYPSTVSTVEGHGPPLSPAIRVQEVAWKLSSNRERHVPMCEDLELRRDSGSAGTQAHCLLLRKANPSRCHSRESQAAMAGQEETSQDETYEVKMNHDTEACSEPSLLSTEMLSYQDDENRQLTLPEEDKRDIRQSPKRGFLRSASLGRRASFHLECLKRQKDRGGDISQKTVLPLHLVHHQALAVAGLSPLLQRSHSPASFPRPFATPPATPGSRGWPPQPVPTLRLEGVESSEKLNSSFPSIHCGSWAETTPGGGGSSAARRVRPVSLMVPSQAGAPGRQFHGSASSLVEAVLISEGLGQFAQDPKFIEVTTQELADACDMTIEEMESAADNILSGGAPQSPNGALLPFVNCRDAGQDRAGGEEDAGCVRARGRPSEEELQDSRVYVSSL
Chain of Voltage-gated inwardly rectifying potassium channel KCNH2 (Q12809 whole entry): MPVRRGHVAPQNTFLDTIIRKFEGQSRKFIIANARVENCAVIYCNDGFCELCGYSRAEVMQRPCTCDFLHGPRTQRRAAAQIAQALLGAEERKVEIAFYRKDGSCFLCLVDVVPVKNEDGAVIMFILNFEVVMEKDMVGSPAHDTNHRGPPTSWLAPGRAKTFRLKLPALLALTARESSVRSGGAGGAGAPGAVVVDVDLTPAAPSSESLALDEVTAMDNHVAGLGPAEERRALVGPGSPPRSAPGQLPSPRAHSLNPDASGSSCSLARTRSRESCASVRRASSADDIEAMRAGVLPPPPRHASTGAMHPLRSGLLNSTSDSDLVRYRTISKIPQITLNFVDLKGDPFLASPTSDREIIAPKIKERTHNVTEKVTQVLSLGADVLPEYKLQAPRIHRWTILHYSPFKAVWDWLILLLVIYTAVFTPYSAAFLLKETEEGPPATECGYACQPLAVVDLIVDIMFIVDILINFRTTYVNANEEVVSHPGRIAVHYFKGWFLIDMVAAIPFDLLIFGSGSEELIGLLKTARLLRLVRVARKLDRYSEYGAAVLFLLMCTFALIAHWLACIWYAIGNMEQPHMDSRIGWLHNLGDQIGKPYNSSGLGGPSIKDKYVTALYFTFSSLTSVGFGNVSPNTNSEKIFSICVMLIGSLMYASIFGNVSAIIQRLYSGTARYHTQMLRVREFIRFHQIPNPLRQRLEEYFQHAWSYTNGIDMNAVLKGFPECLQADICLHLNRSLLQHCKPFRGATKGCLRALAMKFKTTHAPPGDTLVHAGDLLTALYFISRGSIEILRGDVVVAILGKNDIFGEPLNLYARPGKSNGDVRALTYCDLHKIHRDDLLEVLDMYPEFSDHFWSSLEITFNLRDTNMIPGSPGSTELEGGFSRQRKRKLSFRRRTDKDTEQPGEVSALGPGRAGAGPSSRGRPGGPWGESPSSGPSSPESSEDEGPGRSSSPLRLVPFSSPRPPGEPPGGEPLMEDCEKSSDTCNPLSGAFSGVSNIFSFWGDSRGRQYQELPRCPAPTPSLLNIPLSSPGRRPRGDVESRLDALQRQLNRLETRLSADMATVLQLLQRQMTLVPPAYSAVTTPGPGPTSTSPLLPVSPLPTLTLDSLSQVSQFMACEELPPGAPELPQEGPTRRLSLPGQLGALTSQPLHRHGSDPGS
Chain of Cytochrome P450 2C9 (P11712 whole entry): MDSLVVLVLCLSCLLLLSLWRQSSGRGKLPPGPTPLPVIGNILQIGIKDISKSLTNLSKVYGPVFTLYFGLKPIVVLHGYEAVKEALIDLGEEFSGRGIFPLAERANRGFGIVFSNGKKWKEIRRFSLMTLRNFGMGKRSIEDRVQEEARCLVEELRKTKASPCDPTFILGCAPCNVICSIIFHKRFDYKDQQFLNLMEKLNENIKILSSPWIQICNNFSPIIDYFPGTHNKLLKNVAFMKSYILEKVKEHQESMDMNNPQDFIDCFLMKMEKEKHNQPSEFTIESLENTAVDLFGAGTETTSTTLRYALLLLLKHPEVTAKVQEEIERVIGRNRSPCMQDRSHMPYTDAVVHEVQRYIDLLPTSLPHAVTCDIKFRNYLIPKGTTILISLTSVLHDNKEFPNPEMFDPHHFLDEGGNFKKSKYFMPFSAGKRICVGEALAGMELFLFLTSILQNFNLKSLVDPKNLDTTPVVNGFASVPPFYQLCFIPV

Turning to `CC(CC(=O)O)c1ccc(Oc2ccc(Cl)cc2Cl)cc1` (racemic), the pEC50 in series [1] is 5.60.

As to `CC#CC(CC(=O)O)c1ccc(Oc2ncc(C(F)(F)F)cc2Cl)cc1` (racemic), the pEC50 was 6.39 in series [2], 7.02 in series [4] and 6.97 in series [1]. This compound had a pIC50 in [3] of 7.52.

Turning to `O=C(O)CCc1ccc(Oc2ccc(Cl)cc2Cl)cc1`, the pEC50 in series [1] is 5.87.

In the case of `O=C(O)C(Cc1ccc(Oc2ccc(C(F)(F)F)cc2Cl)cc1)C(=O)O`, the pEC50 in [1] is 6.01.

On to `CC#CC(CC(=O)O)c1ccc(Oc2ccc(C(F)(F)F)c3ccccc23)cc1` (racemic), for which the pIC50 in series [3] was 6.68. The pEC50 in [4] is 5.90; in [1], 5.85.

In [3], `CC#CC(CC(=O)O)c1ccc(O[C@@H]2CCc3ccccc32)cc1` (mixture of isomers) showed a pIC50 of 7.38. In addition, the results for the pEC50 in [4] and in [1] were 7.33 and 7.51, respectively.

Take `CC#CC(CC(=O)O)c1ccc(Oc2ncc(Br)cn2)cc1` (racemic): the pIC50 in [3] was 6.36. In addition, the negative logarithm of the EC50 (pEC50) in series [4] is 5.83; in [1] it was 5.80.

`CC#C[C@@H](c1ccc(Oc2ccc(C(F)(F)F)cc2OC(F)F)cc1)[C@H]1OC(=O)NC1=O` (racemic) showed a Vd in series [5] of 0.47 L/kg. In addition, the Tmax in series [6] amounted to 4.7 h. Besides, the pIC50 is 6.82 in series [3], less than 4.30 in [7] and 5.29 in series [9]. The same compound came in with a clearance in [8] of 0.051 L/h/kg. Moreover, the pEC50 in [4] is 6.87; in series [1], 6.89. Further, in [10], the half-life was 7 h. Moreover, in series [11], the bioavailability came to 93%. Besides, the Cmax in [12] came out at 5.5 µM.

In series [3], `CC#CC(c1ccc(OCc2ccccc2)cc1)C1OC(=O)NC1=O` (racemic) showed a pIC50 of 5.36. In addition, the negative logarithm of the EC50 (pEC50) in series [4] is 5.43; in series [1] it was 6.02.

For the compound `CC#CC(CC(=O)O)c1ccc(Oc2ccc(C(F)(F)F)cc2OC(F)F)cc1F` (racemic), the pIC50 is 4.55 in [13]; less than 4.30 in series [14]; 7.31 in series [3]; less than 4.30 in series [7]; 4.59 in series [9]; 4.60 in series [16]. Besides, the pEC50 is 6.51 in series [2], 6.98 in series [4], 6.46 in [15] and 6.95 in series [1].

For `CC#CC(CC(=O)O)c1ccc(Oc2nccnc2C#N)cc1` (racemic), in series [3], the pIC50 was 5.60. In addition, the pEC50 is 6.01 in series [4] and 5.80 in series [1].

`O=C(O)CCc1ccc(Oc2ccc(C(F)(F)F)cc2Cl)cc1`: the pEC50 in [1] is 6.16.

As to `CC#CC(c1ccc(Oc2ccc(C(F)(F)F)cc2OC(F)F)cc1)C1OC(=O)NC1=O` (racemic), the pEC50 in [2] is 6.65; in series [4], 6.58; in series [15] it was 6.60; in series [1] it was 6.91. This compound showed a pIC50 in series [3] of 7.72.

In the case of `CC#CC(CC(=O)O)c1ccc(Oc2ccc(C#N)c3ccccc23)cc1` (racemic), the pEC50 in series [2] was 6.76; in series [4] it was 7.03; in series [15] it was 6.61; in [1], 7.28. The pIC50 in series [3] is 7.89.

Compound `CC#C[C@]1(c2ccc(Oc3ccc(C(F)(F)F)cc3Cl)cc2)C[C@H]1C(=O)O` (racemic) had a pIC50 in [3] of less than 5.00. Also, the negative-log EC50 (pEC50) in series [4] was less than 4.40; in [1], 4.61.

For `CC#CC(CC(=O)O)c1ccc(Oc2ccc(C(F)(F)F)cc2OC(F)F)cc1` (racemic), the pIC50 is less than 4.30 in [13]; less than 4.30 in [14]; 7.92 in series [3]; less than 4.30 in series [7]; less than 4.52 in [9]; less than 4.22 in series [16]. Further, the Vd in series [5] turned out to be 0.31 L/kg. For the same compound, in [6], the time of peak concentration (Tmax) worked out at 4 h. In addition, the pEC50 in series [2] was 6.36; in series [4] it was 7.11; in [15], 6.34; in series [1] it was 7.15. For the same compound, in series [8], the clearance was 0.0294 L/h/kg. The compound also registered an inhibition in vivo at 10 mg/kg in series [17] of 66%. Also, in series [10], the half-life is 7.8 h. Further, in series [11], the bioavailability was 112%. Also, in series [12], the maximum concentration (Cmax) is 12 µM.

Take `CC#C[C@H](c1ccc(Oc2ccc(C(F)(F)F)cc2OC(F)F)cc1)[C@H]1OC(=O)NC1=O` (racemic): the pIC50 in series [3] is 5.62. Moreover, the pEC50 was 5.15 in series [4] and 5.12 in series [1].

The compound `CC#CC(CC(=O)O)c1ccc(Oc2ccc(C#N)cc2Br)cc1` (racemic) gave a pIC50 in [3] of 7.44. In addition, the results for the pEC50 in series [4] and in series [1] were 7.06 and 7.07, respectively.

On to `CC#CC(CC(=O)O)c1ccc(OC2CCCc3nc(-c4ccc(C)cc4)sc32)cc1` (mixture of isomers), for which the pIC50 in series [3] is 7.64. The pEC50 was 7.00 in series [4] and 7.29 in series [1].

As to `CC#CC(CC(=O)O)c1ccc(Oc2nccc3ccccc23)cc1` (racemic), in series [3], the pIC50 is 6.47. Further, the pEC50 is 6.83 in [4] and 6.40 in series [1].

As for `O=C1NC(=O)C(Cc2ccc(Oc3ccc(F)cc3)cc2)S1` (stereo unspecified), in series [1], the pEC50 is 6.32.

In series [3], `CC#CC(CC(=O)O)c1ccc(OC2CCCC2)cc1` (racemic) had a pIC50 of 6.51. The values for the pEC50 in series [4] and in series [1] were 6.91 and 6.94, respectively.

Compound `CC#CC(CC(=O)O)c1ccc(Oc2ccc(C(F)(F)F)cc2C)cc1` (racemic) gave a pIC50 in series [3] of 7.40. Further, the pEC50 was 6.90 in [4] and 7.03 in [1].

For `CC#C[C@]1(c2ccc(Oc3ccc(C(F)(F)F)cc3Cl)cc2)C[C@@H]1C(=O)O` (racemic), the pIC50 in [3] is 5.46. The pEC50 is 6.06 in series [4] and 5.55 in [1].

On to `CC#CC(CC(=O)O)c1ccc(Oc2ccc(C#N)cc2Cl)cc1` (racemic), for which the pEC50 was 6.28 in series [2], 7.32 in [4], 6.22 in series [15] and 7.38 in [1]. In [3], this compound had a pIC50 of 7.64.
